RGS4 inh: inhibitors of human RGS4. B-score at 10 µM. P49798. HEK293 M3R/RGS4 inducible, Fluo-4 calcium flux; hits give high values; triggered by carbachol at its EC20. 310,000 tested, 0.45% active;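 active = B-score, a plate-corrected calcium signal, over three deviations above library mean, with baseline fluorescence within five deviations of library mean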;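 also: RGS4 expression induced by doxycycline in cells with stable M3 receptor; B-score is computed from the integrated fluorescence ratio over baseline after carbachol; higher B-score means a larger calcium signal and so more RGS4 inhibition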
Target sequence (P49798 whole entry, looked up): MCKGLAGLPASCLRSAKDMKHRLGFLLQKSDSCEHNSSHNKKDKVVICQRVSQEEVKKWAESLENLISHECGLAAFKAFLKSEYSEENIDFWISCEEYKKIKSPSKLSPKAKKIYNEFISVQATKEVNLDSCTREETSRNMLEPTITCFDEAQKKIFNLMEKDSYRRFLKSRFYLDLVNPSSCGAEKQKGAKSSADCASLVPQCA
MrgX1 allo act: human MrgX1 positive allosteric modulation, primary screen. Q96LB2. MrgX1-HEK293, Fluo-4 calcium flux, FDSS; hits give high values. B-score at 10 µM. 310,000 tested, 0.63% active. AID 588675;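 active = plate-corrected calcium response at least 3 library SD above typical, normal starting fluorescence, not activating the receptor alone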;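 also: compound read alongside a low EC10 to EC30 dose of BAM8-22 agonist; peak minus trough fluorescence over baseline measured at the second addition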
Target sequence (Q96LB2 whole entry, looked up): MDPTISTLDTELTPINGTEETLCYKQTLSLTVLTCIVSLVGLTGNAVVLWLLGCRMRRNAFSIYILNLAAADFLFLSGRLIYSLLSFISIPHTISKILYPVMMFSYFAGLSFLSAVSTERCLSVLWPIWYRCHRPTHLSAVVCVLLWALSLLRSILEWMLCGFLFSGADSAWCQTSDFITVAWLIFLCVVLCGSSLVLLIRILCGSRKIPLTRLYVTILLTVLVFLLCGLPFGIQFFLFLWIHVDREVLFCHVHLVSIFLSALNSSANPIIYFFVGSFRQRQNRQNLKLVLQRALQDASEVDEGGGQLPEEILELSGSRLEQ
MrgX1 antagonist: blocks BAM8-22 activation of human MrgX1 receptor; Q96LB2; MRGX1-HEK293 calcium flux, Fluo-4, BAM8-22 antagonism; hits give low values; B-score at 10 µM; 310,000 tested, 1.3% active; AID 588676;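 active = calcium-response B-score plate-corrected more than 3 library SD below zero, starting fluorescence within 5 deviations, no agonist response on first addition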;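 also: peak minus trough fluorescence over baseline after final BAM8-22 challenge near maximal dose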
RGS4 pot: potentiators or activators of RGS4. B-score at 10 µM. AID 463111. 310,000 tested, 0.92% active. HEK293 M3R/inducible RGS4, carbachol calcium flux Fluo4; hits give low values;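 active = B-score of the integrated calcium signal more than 4 SD below the library mean, with starting fluorescence not abnormally high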;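 also: negative B-score means reduced calcium response which marks RGS4 activation or potentiation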
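System: HEK293 FlpIn-TREx cells, stable M3R, doxycycline-inducible RGS4. Timing: overnight RGS4 induction, 30 min dye load 37 °C, 20 min compound RT. Also added: carbachol, ECmax concentration. Measured by: Fluo4 fluorescence kinetic imaging of calcium. Evaluation: integrated calcium ratio converted to B score.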
MrgX1 ag: agonists of human MrgX1 receptor; Q96LB2; MrgX1-HEK293 cells, Fluo-4 calcium fluorescence, agonist mode; hits give high values; B-score at 10 µM; 310,000 tested, 0.44% active; AID 588627;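 active = calcium response B-score plate-corrected fluorescence ratio at least 3 library SD, with starting fluorescence B-score inside 5 SD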
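Assay system: MrgX1-expressing HEK293 cells / Amount: fifteen thousand cells per well / Doses: test compound in the initial addition of three / Timing: cells plated overnight, dye loaded 0.5 h 37 °C, 0.5 h room temperature / Technique: kinetic calcium dye fluorescence, Fluo-4 NW / Control set: positive and negative controls per plate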
Active calls of the source: *; i = inactive; . = no result shown. An excerpt weighted towards active compounds, which were near 3.5% of everything screened.

SMILES | RGS4 inh | MrgX1 allo act | MrgX1 antagonist | RGS4 pot | MrgX1 ag
O=C1/C(=C\c2ccncc2)CCc2ccccc21 | i | i | i | i | i
COc1ccc2[nH]c3c(NCCCOC(C)C)ncnc3c2c1 | i | i | i | -7.42* | i
CCCCCOc1ccc(OC(=O)c2ccncc2)cc1 | i | i | i | i | i
Cc1cccn2c(=O)c3cc(C#N)c(=NC(=O)c4ccccc4)n(Cc4ccco4)c3nc12 | i | i | -4.87* | i | i
COc1ccc(CCN2CCCC(CN(C)C(=O)c3ccoc3)C2)cc1 (centres undefined) | i | i | i | i | i
CCn1nc(NS(=O)(=O)c2ccc(C)cc2)c2cc3ccccc3nc21 | i | i | i | i | i
CCOC(=O)N1CCN(c2nc(N(c3ccccc3)c3ccccc3)nc(-n3ccnc3)n2)CC1 | i | i | i | -7.09* | i
CCCCOc1ccc(C(O)C(CN2CCOCC2)c2ccccc2)cc1 (centres undefined) | i | i | i | i | i
CCCCC(CC)CNC(=O)Cn1c(=S)[nH]c2ncccc2c1=O (centres undefined) | i | i | i | i | i
CC(=O)OCC1O[C@@H](O[C@@H]2C[C@H]3C(C)(C)[C@H](OC(C)=O)CC[C@]3(C)[C@H]3CC[C@]45C[C@]4(CC[C@H]5[C@@H](C)C[C@@H](O)[C@H](O)C(C)(C)O)[C@@]32C)[C@H](O)[C@@H](O)[C@@H]1O (some centres undefined) | i | i | i | i | 42.5*
CCOc1ccc(S(=O)(=O)Nc2ccc(C(=O)NCC3(N4CCCCC4)CCCCC3)cc2)cc1 | i | i | -9.83* | i | i
COc1cccc(-c2nn(C)c3sc(C(=O)N4CCOCC4)cc23)c1 | i | i | i | i | i
CCOCCCNc1nc2c(C)cccn2c(=O)c1/C=C1\SC(=S)N(CC(C)C)C1=O | i | i | -6.82* | i | i
COc1cc(/C=c2\s/c(=C(/C#N)C(=O)N3CCCC3)n(-c3ccccc3)c2=O)ccc1O | i | 14.3* | i | i | i
O=C1CCCCC1C(Nc1ccc(Br)cc1)c1ccccc1 (centres undefined) | i | i | i | -7.53* | i
Cc1ccccc1/C=C/c1nc2ccccc2c(=O)n1Cc1ccccc1 | i | i | i | -7.4* | i
O=C(NCc1cccnc1)c1ccc(-c2ccccc2[N+](=O)[O-])o1 | i | i | -5.89* | i | i
Cc1ccc(/C=C2\C(=N)N3N=C(CC(=O)N4CCCCC4)SC3=NC2=O)cc1 | i | i | i | i | i
COc1cc(C=O)ccc1OCCOCCOc1ccc(Cl)cc1 | i | i | i | i | i
Cc1ccc(C2=NN(CCC(=O)NCCCN3CCOCC3)C(=O)CC2)cc1 | i | i | i | i | i
Cc1nn(C)cc1C(C(=O)NC1CCCCC1)N(C(=O)Cc1cccs1)c1ccc(C(C)C)cc1 (centres undefined) | i | i | i | i | 26.5*
COc1ccc(/C=C2\C(=N)N3N=C(CC(=O)N4CCCCC4)SC3=NC2=O)cc1 | i | i | i | i | 38*
O=C(CSCc1ccccc1)N1CCN(c2ccc(F)cc2)CC1 | i | i | i | i | i
C=CCOc1ccc(C2C(C(=O)c3ccc(C)o3)=C(O)C(=O)N2Cc2cccnc2)cc1 (centres undefined) | i | i | i | i | i
CC(COc1ccccc1Cc1ccccc1)N1CCCCC1 (centres undefined) | i | i | i | -7.38* | i
SMILES | RGS4 inh | MrgX1 allo act | MrgX1 antagonist | RGS4 pot | MrgX1 ag
O=C(NCCCn1ccnc1)c1ccccc1Cl | i | i | i | i | i
O=C(O)c1cc(-c2ccc3c(c2)OCCO3)n[nH]1 | i | i | i | i | i
N#C/C(=C/c1ccc(N2CCCCC2)o1)C(=O)Nc1ccc(Cl)cc1 | i | i | -7.83* | i | i
CCOc1ccc(CCNC(=O)c2ccc(CS(=O)Cc3cccc(Cl)c3)o2)cc1 (centres undefined) | i | i | i | -9.38* | i
CSc1ncc(C(=O)Nc2ccccc2F)c(-c2ccccc2)n1 | i | i | i | i | i
O=C(NCCCNC(=O)c1ccc(Cl)cc1Cl)c1cnccn1 | i | i | i | i | i
COc1ccccc1/C=C/C=N/n1c(-c2n[nH]c3c2CCC3)n[nH]c1=S | i | i | i | i | i
COc1ccccc1C(=O)NC(=O)COC(=O)Cn1[nH]c(=O)c2ccccc2c1=O | i | i | -4.52* | i | i
Cc1ccc(S(=O)(=O)N2CCC(C(=O)N/N=C/c3cccnc3)CC2)cc1 | i | i | -5.22* | i | i
O=C(NCCc1ccc(Cl)cc1)c1ccc(CS(=O)Cc2ccccc2Cl)o1 (centres undefined) | i | i | i | -8.43* | i
Cc1ccccc1CSc1nnc(-c2cccs2)n1Cc1ccco1 | i | i | i | i | i
CCCCNC(=S)N(CCCO)Cc1cc2cc3c(cc2[nH]c1=O)OCCO3 | i | i | i | i | i
CCOC(=O)c1c(C)[nH]c(C(=O)/C(C#N)=C/c2ccc(OCC)cc2)c1C | i | i | i | -7.58* | i
COc1ccc(/C=N/n2c(C)nnc2C)c(OC)c1 | i | i | i | i | i
CCCCC1=CC2=C(c3ccco3)C(=O)C(C)(OC(=O)c3ccc(OC)cc3)C(=O)C2=CN1Cc1ccc2c(c1)OCO2 (centres undefined) | i | i | i | i | i
CSc1nnc2c3cc(F)ccc3n(Cc3ccccc3)c2n1 | i | i | i | i | i
Cc1ccc(N(CC(=O)Nc2ccc3c(c2)OCCO3)S(C)(=O)=O)cc1 | i | i | i | i | i
COc1ccc2[nH]cc(/C=C/c3cc[n+](C)cc3)c2c1 | i | i | -7.9* | i | i
NS(=O)(=O)c1ccc(Nc2c([N+](=O)[O-])cncc2[N+](=O)[O-])cc1 | i | i | i | i | 34.9*
Cc1c(Cc2ccccc2)sc(/N=C/c2c(O)ccc3ccccc23)c1C(N)=O | i | i | -7.62* | i | i
CCCCCCc1nc2ccccc2c(=O)n1N | i | 9.05* | i | i | i
N=c1n(Cc2ccccc2)c2ccccc2n1CC(O)COc1ccc(Cl)cc1Cl (centres undefined) | i | . | . | -8.96* | .
CCOc1ccc(S(=O)(=O)Nc2ccc(C(=O)NN)cc2)cc1 | i | i | i | i | i
O=C(CN1C(=O)NC2(CCc3ccccc32)C1=O)c1ccc(Br)cc1 (centres undefined) | i | i | i | i | i
Cc1cc(N(C)C)c(C#N)c(N2CCCCC2)n1 | i | i | i | i | i

Screening data deposited in PubChem BioAssay by Johns Hopkins Ion Channel Center.
